The subject of assay [1] is Mus musculus. Description: Percentage efficacy to normalize the blood glucose levels to that of normal mouse in ob/ob mouse after 3 days and 8 hours of 100 mg/kg dose administration; Nonsignificant. Format: functional, organism-based. On the set-up: dose 100 mg/kg. The gist of the method: (§1)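 Adult male C57BL ob/ob mice, n = 6/group, matched on day-0 blood glucose; non-diabetic animals (<150 mg/dL basal) excluded. Oral dosing each morning days 1-3 in 0.5% CMC with 0.2% Tween-80. Tail-nick blood glucose by YSI analyzer. % efficacy = {1 − ([glc]cpd − 100)/([glc]veh − 100)} × 100. Significance by t-test vs vehicle, p < 0.05.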

Assay [2] has as its system Mus musculus. Description: Percentage efficacy to normalize the blood glucose levels to that of normal mouse in ob/ob mouse after 3 days and 4 hours of 100 mg/kg dose administration; Nonsignificant. Format: functional, organism-based. Further details: dose 100 mg/kg. The gist of the method:
as §1

For assay [3], the system named is Mus musculus. Description: Percentage efficacy to normalize the blood glucose levels to that of normal mouse in ob/ob mouse after 3 days and 4 hours of 100 mg/kg dose administration. Format: functional. In outline: as §1
In assay [4] the test system is Mus musculus. Description: Percentage efficacy to normalize the blood glucose levels to that of normal mouse in ob/ob mouse after 3 days and 8 hours of 100 mg/kg dose administration. The assay is classed as functional. In outline:
as §1

Assay [5] relates to Mus musculus. Description: Percentage efficacy to normalize the blood glucose levels to that of normal mouse in ob/ob mouse after 3 days and 4 hours of 300 mg/kg dose administration; Nonsignificant. Format: functional, organism-based. On the set-up: dose 300 mg/kg. The gist of the method: as §1
For assay [6], the system named is Mus musculus. Description: Percentage efficacy to normalize the blood glucose levels to that of normal mouse in ob/ob mouse after 3 days and 8 hours of 300 mg/kg dose administration. The assay is classed as functional. In outline:
as §1

For assay [7], the system named is Mus musculus. Description: Percentage efficacy to normalize the blood glucose levels to that of normal mouse in ob/ob mouse after 3 days and 4 hours of 300 mg/kg dose administration. The assay is classed as functional. In outline: as §1
The test system of assay [8] is Mus musculus. Description: Percentage efficacy to normalize the blood glucose levels to that of normal mouse in ob/ob mouse after 3 days and 8 hours of 300 mg/kg dose administration; Nonsignificant. Format: functional, organism-based. On the set-up: dose 300 mg/kg. In outline: as §1

The structures appear in SMILES notation.

Take `CN(C)C(=O)Cc1cn(-c2cccc(C(F)(F)F)c2)nc1-c1ccc(Oc2ccccc2)cc1`: the Efficacy entry in assay [1] and in assay [2] was “Not significant” throughout.
Turning to `CN(C)C(=O)Cc1cn(-c2cccc(C(F)(F)F)c2)nc1-c1cccc(-c2ccccc2)c1`, the Efficacy entry in assay [1] and in assay [2] was “Not significant” each time.
Regarding `CC(=O)OC1c2ccccc2-c2ccc(-c3nn(-c4cccc(C(F)(F)F)c4)cc3CC(=O)N(C)C)cc21` (stereo not given), the Efficacy is on record as 95% in assay [3] and 108% in assay [4].
As for `CN(C)C(=O)Cc1cn(-c2cccc(C(F)(F)F)c2)nc1-c1ccc2c(c1)Cc1ccccc1C2`, the results for the Efficacy in assay [3] and in assay [4] were 79% and 70%, respectively.
`CN(C)C(=O)Cc1cn(-c2cccc(C(F)(F)F)c2)nc1-c1ccc(Cl)cc1`: the Efficacy entry in assay [5] was “Not significant”; in assay [6], 78%.
`CN(C)C(=O)Cc1cn(-c2cccc(C(F)(F)F)c2)nc1-c1ccc2ccccc2c1`: the Efficacy result in assay [1] and in assay [2] was “Not significant” each time.
Regarding `CN(C)C(=O)Cc1cn(-c2cccc(C(F)(F)F)c2)nc1-c1ccc(-c2ccc(F)cc2)cc1`, the Efficacy in assay [4] is 81%; in assay [2] it was “Not significant”.
Turning to `Cc1ccc(-c2nn(-c3cccc(C(F)(F)F)c3)cc2CC(=O)N(C)C)cc1`, the Efficacy was determined as 58% in assay [7] and 36% in assay [6].
Regarding `Cc1cc(C)cc(-n2cc(CC(=O)N(C)C)c(-c3ccc(Cl)c(Cl)c3)n2)c1`, the Efficacy entry in assay [8] and in assay [5] was “Not significant” in each case.
Consider `O=C(O)Cc1cn(-c2cccc(C(F)(F)F)c2)nc1-c1ccc(Cl)c(Cl)c1`, for which the Efficacy result in assay [8] and in assay [5] was “Not significant” in each case.
Consider `CN(C)C(=O)Cc1cn(-c2cccc([N+](=O)[O-])c2)nc1-c1ccc(Cl)c(Cl)c1`, for which the Efficacy is listed as -72% in assay [3] and -88% in assay [4].
`Cc1cccc(-n2cc(CC(=O)N(C)C)c(-c3ccc(Cl)c(Cl)c3)n2)c1`: the Efficacy result in assay [1] and in assay [2] was “Not significant” throughout.
With `COc1ccc(-c2nn(-c3cccc(C(F)(F)F)c3)cc2CC(=O)N(C)C)cc1OC`, the results for the Efficacy in assay [4] and in assay [2] were 85% and “Not significant”, respectively.
As for `CN(C)C(=O)Cc1cn(-c2ccc(Cl)cc2)nc1-c1ccc(Cl)c(Cl)c1`, the Efficacy in assay [7] is on record as 47%; in assay [6], 52%.
Regarding `O=C(Cc1cn(-c2cccc(C(F)(F)F)c2)nc1-c1ccc(Cl)c(Cl)c1)NO`, the Efficacy result in assay [8] and in assay [5] was “Not significant” each time.
With `CN1CCN(C(=O)Cc2cn(-c3cccc(C(F)(F)F)c3)nc2-c2ccc(Cl)c(Cl)c2)CC1`, the Efficacy is 54% in assay [7] and “Not significant” in assay [8].
Turning to `O=C(Cc1cn(-c2cccc(C(F)(F)F)c2)nc1-c1ccc(Cl)c(Cl)c1)N(Cc1ccccc1)Cc1ccccc1`, the results for the Efficacy in assay [3] and in assay [4] were 52% and 49%, respectively.
On to `CN(C)C(=O)Cc1cn(-c2ccc(C(F)(F)F)cc2)nc1-c1ccc(Cl)c(Cl)c1`, for which the Efficacy is 45% in assay [7] and 37% in assay [6].
For the molecule `CCOC(=O)Cc1cn(-c2cccc(C(F)(F)F)c2)nc1-c1ccc(Cl)c(Cl)c1`, the Efficacy entry in assay [8] and in assay [5] was “Not significant” throughout.
Regarding `CN(C)C(=O)Cc1cn(-c2cc(C(F)(F)F)cc(C(F)(F)F)c2)nc1-c1ccc(Cl)c(Cl)c1`, the Efficacy entry in assay [8] and in assay [5] was “Not significant” each time.
For the molecule `O=C(Cc1cn(-c2cccc(F)c2)nc1-c1ccc(Cl)c(Cl)c1)N1CCCC1`, the Efficacy in assay [7] is recorded as 74%; in assay [6], 75%.
In the same order, the values of `O=C(Cc1cn(-c2cccc(C(F)(F)F)c2)nc1-c1ccc(Cl)c(Cl)c1)N1CCCC1` are 72% and 76%.
`CONC(=O)Cc1cn(-c2cccc(C(F)(F)F)c2)nc1-c1ccc(Cl)c(Cl)c1`: the Efficacy is on record as 48% in assay [7] and 35% in assay [6].
`CN(C)C(=O)Cc1cn(-c2cccc(C(F)(F)F)c2)nc1-c1ccc2oc3ccccc3c2c1`: the Efficacy entry in assay [1] and in assay [2] was “Not significant” in each case.
Take `CN(C)C(=O)Cc1cn(-c2cccc(C(F)(F)F)c2)nc1-c1ccc2c(c1)CCc1ccccc1-2`: the Efficacy in assay [3] came out at 87%; in assay [4], 111%.
Consider `CN(C)C(=O)Cc1cn(-c2cccc(C(F)(F)F)c2)nc1-c1ccc2c(c1)C(=O)c1ccccc1-2`, for which the values for the Efficacy in assay [3] and in assay [4] were 107% and 78%, respectively.
With `CN(C)C(=O)Cc1cn(-c2ccc(C(C)(C)C)cc2)nc1-c1ccc(Cl)c(Cl)c1`, the Efficacy entry in assay [1] and in assay [2] was “Not significant” in each case.
For `CN(C)C(=O)Cc1cn(-c2cccc(C(F)(F)F)c2)nc1-c1ccc(-c2ccc(-c3ccccc3)cc2)cc1`, the Efficacy result in assay [1] and in assay [2] was “Not significant” throughout.
`CN(C)C(=O)Cc1cn(-c2cccc(C(F)(F)F)c2)nc1-c1ccc2c(c1)C(C)(C)c1ccccc1-2`: the Efficacy in assay [3] is on record as 67%; in assay [4], 83%.
Take `CN(C)C(=O)Cc1cn(-c2cccc(C(F)(F)F)c2)nc1-c1ccc2c(ccc3ccccc32)c1`: the Efficacy in assay [3] was 90%; in assay [4], 71%.
Consider `O=C(Cc1cn(-c2cccc(C(F)(F)F)c2)nc1-c1ccc(Cl)c(Cl)c1)N1CCN(c2ccccc2)CC1`, for which the figures for the Efficacy in assay [4] and in assay [2] were 42% and “Not significant”, respectively.
For the molecule `O=C(Cc1cn(-c2cccc(C(F)(F)F)c2)nc1-c1ccc(Cl)c(Cl)c1)N1CCCCC1`, the Efficacy entry in assay [8] and in assay [5] was “Not significant” each time.
With `CN(C)C(=O)Cc1cn(-c2cccc(C(F)(F)F)c2)nc1-c1cccc2ccccc12`, the Efficacy entry in assay [1] and in assay [2] was “Not significant” in each case.
Regarding `CN(C)C(=O)Cc1cn(-c2cccc(C(F)(F)F)c2)nc1-c1ccccc1`, the Efficacy was found to be 71% in assay [7] and 36% in assay [6].
In the same order, the values of `COc1ccc(-n2cc(CC(=O)N(C)C)c(-c3ccc(Cl)c(Cl)c3)n2)cc1` are 39% and 35%.
As to `CN(C(=O)Cc1cn(-c2cccc(C(F)(F)F)c2)nc1-c1ccc(Cl)c(Cl)c1)c1ccccc1`, the Efficacy in assay [7] is 57%; in assay [8], “Not significant”.
With `CN(C)C(=O)Cc1cn(-c2cccc(C(F)(F)F)c2)nc1-c1ccc2sc3ccccc3c2c1`, the figures for the Efficacy in assay [3] and in assay [1] were 59% and “Not significant”, respectively.
For `CN(C)C(=O)Cc1cn(-c2ccc(F)cc2)nc1-c1ccc(Cl)c(Cl)c1`, the Efficacy in assay [7] was determined as 84%; in assay [6], 39%.
With `O=C(Cc1cn(-c2cccc(C(F)(F)F)c2)nc1-c1ccc(Cl)c(Cl)c1)N1CCOCC1`, the Efficacy result in assay [8] and in assay [5] was “Not significant” in each case.
For `CN(C)C(=O)Cc1cn(-c2cccc(C(F)(F)F)c2)nc1-c1ccc(C(C)(C)C)cc1`, the Efficacy result in assay [1] and in assay [2] was “Not significant” in each case.
Regarding `CN(C)C(=O)Cc1cn(-c2cccc(C(F)(F)F)c2)nc1-c1ccc2c(c1)C(C)(O)c1ccccc1-2` (stereo not given), the values for the Efficacy in assay [3] and in assay [4] were 73% and 64%, respectively.
For the molecule `CCN(CC)C(=O)Cc1cn(-c2cccc(C(F)(F)F)c2)nc1-c1ccc(Cl)c(Cl)c1`, the results for the Efficacy in assay [7] and in assay [6] were 45% and 50%, respectively.
As to `CN(C)C(=O)Cc1cn(-c2ccc(Cl)c(Cl)c2)nc1-c1ccc(Cl)c(Cl)c1`, the figures for the Efficacy in assay [7] and in assay [6] were 34% and 53%, respectively.
Consider `CN(C)C(=O)Cc1cn(-c2cc(Cl)cc(Cl)c2)nc1-c1ccc(Cl)c(Cl)c1`, for which the figures for the Efficacy in assay [7] and in assay [8] were 52% and “Not significant”, respectively.
On to `CN(C)C(=O)Cc1cn(-c2cccc(C(F)(F)F)c2)nc1-c1ccc2c(c1)Cc1ccccc1O2`, for which the Efficacy in assay [3] is reported as 65%; in assay [4], 96%.
As for `CN(C)C(=O)Cc1cn(-c2cccc(C(F)(F)F)c2)nc1-c1ccccc1-c1ccccc1`, the Efficacy result in assay [1] and in assay [2] was “Not significant” throughout.
Regarding `CN(C)C(=O)Cc1cn(-c2cccc(C(F)(F)F)c2)nc1-c1ccc(Cl)c(Cl)c1`, the Efficacy entry is “Not significant” in assay [5] and 63% in assay [6].
For `CN(C)C(=O)Cc1cn(-c2cccc(C(F)(F)F)c2)nc1-c1cc2ccccc2c2ccccc12`, the Efficacy result in assay [1] and in assay [2] was “Not significant” in each case.
Turning to `O=C(Cc1cn(-c2cccc(C(F)(F)F)c2)nc1-c1ccc(Cl)c(Cl)c1)Nc1ccccc1`, the Efficacy result in assay [8] and in assay [5] was “Not significant” each time.
`CN(C)C(=O)Cc1cn(-c2cccc(C(F)(F)F)c2)nc1-c1ccc(Cc2ccccc2)cc1`: the Efficacy entry in assay [1] and in assay [2] was “Not significant” each time.

These data come from ChEMBL document CHEMBL1134551, “The effect of 1,3-diaryl-[1H]-pyrazole-4-acetamides on glucose utilization in ob/ob mice” (2001).
